Activity calls are given as the source filed them. No cut-off for these calls is given here.
How the values were obtained:
Hepatitis C virus [1] = assay: Antiviral activity against HCV infected in human Huh7.5.1 cells assessed as reduction in viral replication at 1000 nM treated through microporation 17 hrs prior to infection for 4 hrs measured after 20 hrs by luciferase assay; assay type: functional, organism-based; details: Hepacivirus hominis, Huh-7
Method in brief: (§1)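 Huh7.5.1 cells were microporated with oligodeoxynucleotide (10–1000 nM) and infected with reporter HCVcc (FL-J6/JFH-5/C19Rluc2AUbi construct) about 17 h later. Viral replication was read 20 h after infection, normalized to cell number by WST-1, and expressed as % of a scrambled-sequence non-specific ODN control. Triplicate.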

Hepatitis C virus [2] = assay: Antiviral activity against HCV infected in human Huh7.5.1 cells at 1000 nM treated through lipofection after 17 hrs of infection by luciferase assay; assay type: functional, Hepacivirus hominis, Huh-7
Method in brief: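 Huh7.5.1 cells first infected with HCVcc; after 17 h, ODNs transfected by lipid reagent at 10–1000 nM. Triplicate runs; signal normalised to cell number by WST-1 and expressed as percent of non-specific scrambled ODN control.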

Hepatitis C virus [3] = assay: Antiviral activity against HCV infected in human Huh7.5.1 cells assessed as reduction in viral replication treated through microporation 17 hrs prior to infection for 4 hrs measured after 20 hrs by luciferase assay relative to control; assay type: functional, Hepacivirus hominis, Huh-7; parameters: scale not given: the % may be the effect or the level left
Method in brief: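 Huh7.5.1 cells electroporated (microporation) with ODNs at 10–1000 nM, then infected with HCVcc; replication read 20 h after infection. Triplicate runs; signal normalised to cell number by WST-1 and expressed as percent of scrambled-sequence non-specific ODN control.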

Hepatitis C virus [4] = assay: Cytotoxicity against HCV infected in human Huh7.5.1 cells treated through microporation for < 17 hrs prior to 4 hrs infection period measured after 20 hrs postinfection by luciferase assay; assay type: organism-based; details: hepacivirus hominis, huh-7, 20 h
Hepatitis C virus [5] = assay: Antiviral activity against HCV infected in human Huh7.5.1 cells assessed as reduction in viral replication at 100 nM treated through microporation 17 hrs prior to infection for 4 hrs measured after 20 hrs by luciferase assay; assay type: functional, organism-based; details: Hepacivirus hominis, Huh-7; method in brief: as §1
Hepatitis C virus [6] = assay: Antiviral activity against HCV infected in human Huh7.5.1 cells at 100 nM treated through lipofection after 17 hrs of infection by luciferase assay; assay type: functional, organism-based; details: Hepacivirus hominis, Huh-7
Method in brief: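 Huh7.5.1 cells were infected with reporter HCVcc (FL-J6/JFH-5/C19Rluc2AUbi construct) without trypsinization. After 17 h, cells were transfected with oligodeoxynucleotide using a lipid reagent (10–1000 nM tested). Replication signal was normalized to cell number by WST-1 and expressed as % of a scrambled-sequence non-specific ODN control. Triplicate.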

Hepatitis C virus [7] = assay: Cytotoxicity against HCV infected in human Huh7.5.1 cells treated through microporation for 17 hrs prior to 4 hr infection period measured after 20 hrs postinfection by luciferase assay; assay type: organism-based; details: hepacivirus hominis, huh-7, 20 h
Hepatitis C virus [8] = assay: Antiviral activity against HCV infected in human Huh7.5.1 cells assessed as reduction in viral replication treated through microporation 17 hrs prior to infection for 4 hrs measured after 20 hrs by luciferase assay; assay type: functional, organism-based; details: Hepacivirus hominis; Huh-7; method in brief: as §1
[9] = tested on: Internal ribosome entry site (IRES); assay: Inhibition of HCV IRES RNA fragment-mediated translation in human Huh7.5.1 cells treated through microporation 17 hrs prior to infection for 4 hrs measured after 20 hrs by reticulocyte based translation assay; assay type: cell-based; details: Hepacivirus hominis; Huh-7
Hepatitis C virus [10] = assay: Antiviral activity against HCV in cell-free system at 100 nM; assay type: functional; details: Hepacivirus hominis
[11] = tested on: Internal ribosome entry site (IRES); assay: Inhibition of HCV IRES RNA fragment-mediated translation in human Huh7.5.1 cells treated through microporation 17 hrs prior to infection for 4 hrs measured after 20 hrs by luciferase reporter gene assay; assay type: cell-based; details: Hepacivirus hominis; Huh-7

SMILES: Cc1cn([C@@H]2O[C@H](COP(=O)(O)O[C@H]3[C@@H](O)[C@H](n4ccc(N)nc4=O)O[C@@H]3COP(=O)(O)O[C@H]3[C@@H](O)[C@H](n4cnc5c(N)ncnc54)O[C@@H]3COP(=O)(O)O[C@H]3[C@@H](O)[C@H](n4cc(C)c(=O)[nH]c4=O)O[C@@H]3COP(=O)(O)O[C@H]3[C@@H](O)[C@H](n4ccc(N)nc4=O)O[C@@H]3COP(=O)(O)O[C@H]3[C@@H](O)[C@H](n4cnc5c(N)ncnc54)O[C@@H]3COP(=O)(O)O[C@H]3[C@@H](O)[C@H](n4ccc(N)nc4=O)O[C@@H]3COP(=O)(O)O[C@H]3[C@@H](O)[C@H](n4cnc5c(N)ncnc54)O[C@@H]3COP(=O)(O)O[C@H]3[C@@H](O)[C@H](n4cnc5c(N)ncnc54)O[C@@H]3COP(=O)(O)O[C@H]3[C@@H](O)[C@H](n4ccc(N)nc4=O)O[C@@H]3COP(=O)(O)O[C@H]3[C@@H](O)[C@H](n4ccc(N)nc4=O)O[C@@H]3COP(=O)(O)O[C@H]3[C@@H](O)[C@H](n4ccc(N)nc4=O)O[C@@H]3COP(=O)(O)O[C@H]3[C@@H](O)[C@H](n4cnc5c(N)ncnc54)O[C@@H]3CO)[C@@H](OP(=O)(O)OC[C@H]3O[C@@H](n4ccc(N)nc4=O)[C@H](O)[C@@H]3OP(=O)(O)OC[C@H]3O[C@@H](n4cnc5c(=O)[nH]c(N)nc54)[C@H](O)[C@@H]3OP(=O)(O)OC[C@H]3O[C@@H](n4cnc5c(=O)[nH]c(N)nc54)[C@H](O)[C@@H]3OP(=O)(O)OC[C@H]3O[C@@H](n4cnc(N)cc4=O)C[C@@H]3OP(=O)(O)OCCCNC(=O)CCc3c[nH]cn3)[C@H]2O)c(=O)[nH]c1=O
- Activity (Hepatitis C virus [1]): inactive
- Activity (Hepatitis C virus [2]): 50%
- Activity (Hepatitis C virus [3]): 50%
- Activity (Hepatitis C virus [4]): Toxic
- Activity (Hepatitis C virus [5]): Active
- Activity (Hepatitis C virus [6]): Active
- Activity (Hepatitis C virus [7]): Non-toxic
- Activity (Hepatitis C virus [8]): Dose-dependent effect

SMILES: Cc1cn([C@@H]2O[C@H](COP(=O)(O)O[C@H]3[C@@H](O)[C@H](n4ccc(N)nc4=O)O[C@@H]3COP(=O)(O)O[C@H]3C(O)[C@H](n4cnc5c(N)ncnc54)O[C@@H]3COP(=O)(O)O[C@H]3[C@@H](O)[C@H](n4ccc(N)nc4=O)O[C@@H]3COP(=O)(O)O[C@H]3[C@@H](O)[C@H](n4cnc5c(N)ncnc54)O[C@@H]3COP(=O)(O)O[C@H]3[C@@H](O)[C@H](n4cnc5c(N)ncnc54)O[C@@H]3COP(=O)(O)O[C@H]3[C@@H](O)[C@H](n4ccc(N)nc4=O)O[C@@H]3COP(=O)(O)O[C@H]3[C@@H](O)[C@H](n4ccc(N)nc4=O)O[C@@H]3COP(=O)(O)O[C@H]3C[C@H](n4ccc(N)nc4=O)O[C@@H]3COP(=O)(O)OCCCNC(=O)C(CCCc3c[nH]cn3)CCCc3c[nH]cn3)[C@@H](OP(=O)(O)OC[C@H]3O[C@@H](n4cnc5c(N)ncnc54)[C@H](O)[C@@H]3OP(=O)(O)OC[C@H]3O[C@@H](n4ccc(N)nc4=O)C(O)[C@@H]3OP(=O)(O)OC[C@H]3O[C@@H](n4cc(C)c(=O)[nH]c4=O)[C@H](O)[C@@H]3OP(=O)(O)OC[C@H]3O[C@@H](n4ccc(N)nc4=O)[C@H](O)[C@@H]3OP(=O)(O)OC[C@H]3O[C@@H](n4cnc5c(=O)[nH]c(N)nc54)[C@H](O)[C@@H]3OP(=O)(O)OC[C@H]3O[C@@H](n4cnc5c(=O)[nH]c(N)nc54)[C@H](O)[C@@H]3OP(=O)(O)OC[C@H]3O[C@@H](n4cnc(N)cc4=O)[C@H](O)[C@@H]3OP(=O)(O)O)[C@H]2O)c(=O)[nH]c1=O (stereo not given in full)
- Activity (Hepatitis C virus [2]): 50%
- Activity [9]: Active
- Activity (Hepatitis C virus [10]): inactive
- Activity (Hepatitis C virus [6]): Active
- Activity (Hepatitis C virus [7]): Non-toxic
- Activity [11]: Active

SMILES: Cc1cn([C@@H]2O[C@H](COP(=O)(O)O[C@H]3[C@@H](O)[C@H](n4ccc(N)nc4=O)O[C@@H]3COP(=O)(O)O[C@H]3[C@@H](O)[C@H](n4ccc(N)nc4=O)O[C@@H]3COP(=O)(O)O[C@H]3[C@@H](O)[C@H](n4ccc(N)nc4=O)O[C@@H]3COP(=O)(O)O[C@H]3[C@@H](O)[C@H](n4cnc5c(N)ncnc54)O[C@@H]3COP(=O)(O)O[C@H]3[C@@H](O)[C@H](n4cnc5c(N)ncnc54)O[C@@H]3COP(=O)(O)O[C@H]3[C@@H](O)[C@H](n4ccc(N)nc4=O)O[C@@H]3CO)[C@@H](OP(=O)(O)OC[C@H]3O[C@@H](n4cnc5c(N)ncnc54)[C@H](O)[C@@H]3OP(=O)(O)OC[C@H]3O[C@@H](n4cnc5c(=O)[nH]c(N)nc54)[C@H](O)[C@@H]3OP(=O)(O)OC[C@H]3O[C@@H](n4cc(C)c(=O)[nH]c4=O)[C@H](O)[C@@H]3OP(=O)(O)OC[C@H]3O[C@@H](n4cc(C)c(=O)[nH]c4=O)[C@H](O)[C@@H]3OP(=O)(O)OC[C@H]3O[C@@H](n4cc(C)c(=O)[nH]c4=O)[C@H](O)[C@@H]3OP(=O)(O)OC[C@H]3O[C@@H](n4cnc5c(=O)[nH]c(N)nc54)[C@H](O)[C@@H]3OP(=O)(O)OC[C@H]3O[C@@H](n4cc(C)c(=O)[nH]c4=O)[C@H](O)[C@@H]3OP(=O)(O)OC[C@H]3O[C@@H](n4ccc(N)nc4=O)[C@H](O)[C@@H]3O[PH](O)(O)OC[C@H]3O[C@@H](n4cnc5c(N)ncnc54)[C@H](O)[C@@H]3OP(=O)(O)OC[C@H]3O[C@@H](n4cnc5c(N)ncnc54)[C@H](O)[C@@H]3OP(=O)(O)O)[C@H]2O)c(=O)[nH]c1=O
- Activity (Hepatitis C virus [7]): Non-toxic

SMILES: Cc1cn([C@@H]2O[C@H](COP(=O)(O)O[C@H]3[C@@H](O)[C@H](n4ccc(N)nc4=O)O[C@@H]3COP(=O)(O)O[C@H]3[C@@H](O)[C@H](n4cnc5c(N)ncnc54)O[C@@H]3COP(=O)(O)O[C@H]3[C@@H](O)[C@H](n4cc(C)c(=O)[nH]c4=O)O[C@@H]3COP(=O)(O)O[C@H]3[C@@H](O)[C@H](n4ccc(N)nc4=O)O[C@@H]3COP(=O)(O)O[C@@H]3[C@@H](COP(=O)(O)O[C@H]4[C@@H](O)[C@H](n5ccc(N)nc5=O)O[C@@H]4COP(=O)(O)O[C@H]4[C@@H](O)[C@H](n5cnc6c(N)ncnc65)O[C@@H]4COP(=O)(O)O[C@H]4[C@@H](O)[C@H](n5cnc6c(N)ncnc65)O[C@@H]4COP(=O)(O)O[C@H]4[C@@H](O)[C@H](n5ccc(N)nc5=O)O[C@@H]4COP(=O)(O)O[C@H]4[C@@H](O)[C@H](n5ccc(N)nc5=O)O[C@@H]4COP(=O)(O)O[C@H]4[C@@H](O)[C@H](n5ccc(N)nc5=O)O[C@@H]4COP(=O)(O)O[C@H]4C[C@H](n5cnc6c(N)ncnc65)O[C@@H]4COP(=O)(O)OCCCNC(=O)CCc4c[nH]cn4)OC(n4cnc5c(N)ncnc54)[C@@H]3O)[C@@H](OP(=O)(O)OC[C@H]3O[C@@H](n4ccc(N)nc4=O)[C@H](O)[C@@H]3OP(=O)(O)OC[C@H]3O[C@@H](n4cnc5c(=O)[nH]c(N)nc54)[C@H](O)[C@@H]3OP(=O)(O)OC[C@H]3O[C@@H](n4cnc5c(=O)[nH]c(N)nc54)[C@H](O)[C@@H]3OP(=O)(O)OC[C@H]3O[C@@H](n4ccc(N)nc4=O)[C@H](O)[C@@H]3OP(=O)(O)O)[C@H]2O)c(=O)[nH]c1=O (stereo not given in full)
- Activity (Hepatitis C virus [1]): inactive
- Activity (Hepatitis C virus [2]): 50%
- Activity (Hepatitis C virus [3]): 50%
- Activity (Hepatitis C virus [4]): Toxic
- Activity (Hepatitis C virus [5]): Active
- Activity (Hepatitis C virus [6]): Active
- Activity (Hepatitis C virus [7]): Non-toxic
- Activity (Hepatitis C virus [8]): Dose-dependent effect

SMILES: Cc1cn([C@@H]2O[C@H](COP(=O)(O)O[C@H]3[C@@H](O)[C@H](n4ccc(N)nc4=O)O[C@@H]3COP(=O)(O)O[C@H]3[C@@H](O)[C@H](n4cnc5c(N)ncnc54)O[C@@H]3COP(=O)(O)O[C@H]3[C@@H](O)[C@H](n4cc(C)c(=O)[nH]c4=O)O[C@@H]3COP(=O)(O)O[C@H]3[C@@H](O)[C@H](n4ccc(N)nc4=O)O[C@@H]3COP(=O)(O)O[C@@H]3[C@@H](COP(=O)(O)O[C@H]4[C@@H](O)[C@H](n5ccc(N)nc5=O)O[C@@H]4COP(=O)(O)O[C@H]4[C@@H](O)[C@H](n5cnc6c(N)ncnc65)O[C@@H]4COP(=O)(O)O[C@H]4[C@@H](O)[C@H](n5cnc6c(N)ncnc65)O[C@@H]4COP(=O)(O)O[C@H]4[C@@H](O)[C@H](n5ccc(N)nc5=O)O[C@@H]4COP(=O)(O)O[C@H]4[C@@H](O)[C@H](n5ccc(N)nc5=O)O[C@@H]4COP(=O)(O)O[C@H]4[C@@H](O)[C@H](n5ccc(N)nc5=O)O[C@@H]4COP(=O)(O)O[C@H]4C[C@H](n5cnc6c(N)ncnc65)O[C@@H]4COP(=O)(O)O)OC(n4cnc5c(N)ncnc54)[C@@H]3O)[C@@H](OP(=O)(O)OC[C@H]3O[C@@H](n4ccc(N)nc4=O)[C@H](O)[C@@H]3OP(=O)(O)OC[C@H]3O[C@@H](n4cnc5c(=O)[nH]c(N)nc54)[C@H](O)[C@@H]3OP(=O)(O)OC[C@H]3O[C@@H](n4cnc5c(=O)[nH]c(N)nc54)[C@H](O)[C@@H]3OP(=O)(O)OC[C@H]3O[C@@H](n4ccc(N)nc4=O)[C@H](O)[C@@H]3OP(=O)(O)O)[C@H]2O)c(=O)[nH]c1=O (stereo not given in full)
- Activity (Hepatitis C virus [2]): 50%
- Activity (Hepatitis C virus [3]): 50%
- Activity (Hepatitis C virus [4]): Toxic
- Activity (Hepatitis C virus [5]): Active
- Activity (Hepatitis C virus [6]): Active
- Activity (Hepatitis C virus [7]): Non-toxic
- Activity (Hepatitis C virus [8]): Dose-dependent effect

From ChEMBL document CHEMBL1151932, “Antiviral effect of ribonuclease conjugated oligodeoxynucleotides targeting the IRES RNA of the hepatitis C virus” (Bioorg Med Chem Lett, 2009)
